# Sampled rows, rich in hits. Any-hit rate of the full collection: about 3.7%.
# GRIN3A LBD mod = modulators (binders) of human NR3A ligand-binding domain. 2.5% of 340,000 active. Tm shift relative to glycine control, % at 25 µM. NR3A LBD differential scanning fluorimetry, Tm shift; 0% = protein alone, 100% = glycine-bound protein. AID 1259313;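 active means melting temperature shift of at least 10% of the positive control shift, at one fixed dose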
# MPTP inh = permeability transition pore inhibition; isolated mouse mitochondria, Ca2+ swelling absorbance, 30 min; inhibition, % at 10 µM; 1.4% of 360,000 active; AID 602449;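 active means inhibition of 50% or more, scaled per plate between neutral and stimulator controls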;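 further: 0% = DMSO wells given calcium and 100% = 1 mM EGTA wells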
# aDG glyco up = alpha-DG glycosylation activation; Pro5-aDG cells, alpha-DG glycosylation AlphaScreen (IIH6); 0% Pro5, 100% B10-LARGE cell signal; activation, % at 10 µM; 0.22% of 360,000 active;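 active means activation of at least 8% versus controls, or a plate z-score of at least 8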;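 further: Pro5 are CHO cells carrying HIG-tagged alpha-DG that lacks glycosylation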
# proCasp3 act = activators of human procaspase-3; recombinant procaspase-3 D3A, Ac-DEVD-pNA absorbance 405 nm; activation, % at 8.5 µM; 0.11% of 330,000 active; P42574;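 active means activation above the mean of all tested compounds plus 3 SD, cut at about 21% in these data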;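 further: 0% = DMSO alone and 100% = DMSO wells spiked with extra 5 µM PC-3 D3A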
# Target sequence (P42574 whole entry D9A/D28A/D175A): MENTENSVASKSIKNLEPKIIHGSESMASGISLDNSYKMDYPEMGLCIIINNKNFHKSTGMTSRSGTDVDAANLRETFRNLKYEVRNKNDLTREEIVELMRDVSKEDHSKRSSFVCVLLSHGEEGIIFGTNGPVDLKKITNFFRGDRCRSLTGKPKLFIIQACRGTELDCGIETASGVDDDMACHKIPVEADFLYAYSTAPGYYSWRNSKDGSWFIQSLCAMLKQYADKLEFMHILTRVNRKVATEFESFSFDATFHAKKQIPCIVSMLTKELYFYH
#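 Technique: 405 nm absorbance of p-nitroaniline, reads at 0 and 120 min; Test system: Procaspase-3 D3A mutant; Incubation: 1 h enzyme-compound preincubation, then 2 h substrate reaction, 25 °C; Repeats: singlicate, each compound tested once; Benchmarks: low control DMSO wells, high control DMSO plus 5 µM PC-3 D3A.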
# procasp7 counter = counter-screen: procaspase-7 (human) activation | activation, % at 8.5 µM | P55210 | 0.093% of 330,000 active | recombinant procaspase-7, Ac-DEVD-pNA absorbance 405 nm; D23A/D198A/D206A triple mutant, cannot self-cleave; scale: DMSO 0, 5 µM enzyme 100;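 active means percent activation above the screen-wide mean plus 3 SD, cut at about 25% in these data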
#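 System: Uncleavable procaspase-7 mutant enzyme; Amount: 2 µM procaspase-7 mutant as dispensed; Schedule: 1 h compound preincubation, 2 h substrate cleavage, 25 °C; Measured by: 405 nm absorbance of p-nitroaniline; Evaluation: percent activation from buffer-corrected 0–120 min absorbance change; Control set: low DMSO alone, high DMSO plus 5 µM PC-7.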
# The depositor's hits bear a star; / = no result shown.
SMILES,GRIN3A LBD mod,MPTP inh,aDG glyco up,proCasp3 act,procasp7 counter
Cc1cc(C)n(-c2ccc(C(=O)OCC(=O)NCc3ccco3)cc2)n1,21*,-1,0,2,2
Clc1ccc(-n2ncc3c(NCc4ccc5c(c4)OCO5)ncnc32)cc1,12*,2,0,5,5
CCOC(=O)c1sc(/N=C/c2ccc(O)cc2O)cc1C,14*,1,0,-6,2
CC1CN=C(c2cccn2Cc2ccc(F)cc2Cl)O1 (stereo unspecified),12*,1,0,5,2
O=C(NC(=S)NC1CCCCC1)c1ccccc1[N+](=O)[O-],18*,1,0,-6,1
Cc1noc(C)c1C(=O)OCC(=O)NC1CCCCC1C (stereo unspecified),-2,1,0,/,/
CC(CN1CCN(CCOCCO)CC1)CN1c2ccccc2Sc2ccc(Cl)cc21 (stereo unspecified),/,-2,2,/,/
CCCN(CCC)Cc1c(C(=O)N/N=C/c2ccc(Br)cc2)nnn1-c1nonc1N,22*,18,0,-3,2
CCOC(=O)N1CCN(C(=O)C2CCCN(S(=O)(=O)c3ccc(OCC)cc3)C2)CC1 (stereo unspecified),13*,2,0,4,-1
COc1ccc(-c2cn3cc(C)ccc3n2)cc1Br,5,-4,94*,2,4
CCCS(=O)(=O)NC(=O)C1(C)CCN(C(=O)c2ccc(F)c(Cl)c2)C1 (stereo unspecified),/,0,0,/,/
Cc1ccc(-n2[nH]c(C)c(/C=C3/C=Nc4ccccc43)c2=O)cc1C,15*,1,0,-8,10
O=C(/C=C/Nc1ccc([N+](=O)[O-])cc1Br)c1cccc2ccccc12,13*,3,0,-19,4
Cc1ccccc1Nc1nc(N)nc(CSc2nc3ccccc3s2)n1,-16,0,0,5,-3
Cc1cccc(-c2nc(Nc3ccc(N4CCOCC4)cc3)c3ccccc3n2)c1,7,4,-1,3,1
CC1(C(=O)NS(=O)(=O)c2cccc(Cl)c2)CCN1C(=O)CC1CC1 (stereo unspecified),/,0,0,/,/
C=C[C@H]1[C@H](OC2OC(CO)C(O)C(O)C2O)OC=C(C(=O)OC)[C@H]1C[C@H]1CC(=O)C[C@H](CC(=O)CCc2ccc(O)cc2)O1 (stereo partly specified),-1,/,/,-1,-5
O=S1(=O)CC(N2CCN(CCO)CC2)CN1Cc1cn(Cc2ccccc2C(F)(F)F)nn1 (stereo unspecified),/,-2,0,/,/
COc1ccc(OCc2cc(=O)c3ccc4c(c3o2)C=CC(C)(C)O4)cc1OC,0,5,0,5,6
CN(c1ccccc1)S(=O)(=O)c1ccc(Cl)c(C(=O)Nc2ccc(-c3nc4ccccc4[nH]3)cc2)c1,19*,-1,0,5,6
CCCCN(C)CCNC(=O)c1cc2c(-c3cccc(OC)c3)nn(C)c2s1,1,-1,0,-6,-6
CCN(CC)C(=O)C1=C(C)N(Cc2ccc(C(C)(C)C)cc2)C(=O)C(CC(=O)NC(c2ccccc2)c2ccccc2)C1 (stereo unspecified),/,-1,0,/,/
CCN(CC)S(=O)(=O)c1ccc(C(=O)Nc2nnc(NC(=S)Nc3ccccc3)s2)cc1,28*,8,0,-3,-13
C(=N\Nc1nc(N2CCCCC2)nc(N2CCCCC2)n1)/c1c[nH]c2ccccc12,10*,4,0,5,5
Cc1cc(O)c(C(C)C)cc1C1(c2cc(C(C)C)c(O)cc2C)OC(=O)c2ccccc21,11*,24,0,-2,5
SMILES,GRIN3A LBD mod,MPTP inh,aDG glyco up,proCasp3 act,procasp7 counter
Cc1ccccc1NC(=O)C(C)OC(=O)C1CCCO1 (stereo unspecified),/,0,0,/,/
COc1cc(/C=C/C(=O)NC(=O)c2ccccc2O)ccc1O,-5,2,0,-6,11
CCn1ccnc1CN1CCC(n2nccc2NC(=O)c2ccccc2OC)CC1,-1,0,0,6,-2
COC(=O)c1cc(NS(=O)(=O)c2ccc(N3CCCCCC3)c([N+](=O)[O-])c2)cc(C(=O)OC)c1,9,1,0,-7,6
O=C(N/N=C/c1c[nH]c2ccccc12)c1ccncc1,7,5,0,6,0
C[C@H](CO)N1C[C@H](C)[C@@H](CN(C)S(=O)(=O)c2ccc(-n3cccn3)cc2)OCc2cnnn2CCCC1=O,/,0,0,/,/
NS(=O)(=O)c1ccc(Nc2ccc3cc(S(=O)(=O)N4CCCCC4)ccc3n2)cc1,37*,-1,0,-3,14
Cc1ccc(NC(=O)c2cccs2)cc1,-10,-1,0,3,-5
Cc1noc(C)c1CSCC(=O)Nc1cccc(C(F)(F)F)c1,-1,0,0,-2,2

# Screens deposited in PubChem by several laboratories.
